ATG4B inh – blocks human ATG4B protease cleavage of LC3 substrate. inhibition, % at 8.33 µM. Q9Y4P1. ATG4B cleavage of LC3-PLA2, NBD-HPC fluorescence, 1 h. actives 0.51% (n = 340,000); in the data active means inhibition above about 40%
Target sequence (Q9Y4P1 whole entry, looked up): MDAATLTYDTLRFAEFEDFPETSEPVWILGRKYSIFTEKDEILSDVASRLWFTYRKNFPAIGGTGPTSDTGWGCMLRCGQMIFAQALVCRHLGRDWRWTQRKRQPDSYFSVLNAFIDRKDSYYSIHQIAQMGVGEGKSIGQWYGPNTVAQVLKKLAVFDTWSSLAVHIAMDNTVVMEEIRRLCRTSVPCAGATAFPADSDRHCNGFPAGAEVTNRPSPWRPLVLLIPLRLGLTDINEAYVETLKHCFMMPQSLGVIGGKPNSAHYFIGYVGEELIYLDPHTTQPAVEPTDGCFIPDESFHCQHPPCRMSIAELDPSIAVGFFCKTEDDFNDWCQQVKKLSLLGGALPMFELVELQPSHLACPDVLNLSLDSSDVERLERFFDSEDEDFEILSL
PKA-R2B activ – activators of human PKA-R2B complex; P22694+P31323; PKA-R2B holoenzyme dissociation, Cy5-IP20 fluorescence polarization; R2B truncated from residue 108, S112A mutant; 0% DMSO only, 100% 113 µM cGMP; activation, % at 11.4 µM; actives 0.079% (n = 340,000);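 active means activation above a cutoff set at the mean over all compounds plus 3 SD, cut at about 18% in these data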;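 further: higher means more holoenzyme dissociation and a rise in polarization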
HKDC1 inhibitor – HKDC1 (human) hexokinase inhibition | AID 493160 | recombinant HKDC1, G6PDH/diaphorase resazurin coupled fluorescence | inhibition, % at 20 µM | Q2TB90 | actives 0.16% (n = 340,000);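 active means inhibition above about 35% when tested at 20 µM, limit read from the data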;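 further: plate controls were DMSO wells with enzyme for no effect and DMSO wells lacking enzyme for full effect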
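Material: recombinant HKDC1 hexokinase; Amount: HKDC1 at 5 µg/mL; Medium: Tris pH 8.0 buffer with MgCl2, Tween-20, BSA, BME; Schedule: 90 min reaction incubation at room temperature, dark; Technique: coupled resazurin fluorescence, excitation 525 nm, emission 613 nm.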
PfG6PD inh – PfG6PD (Plasmodium falciparum) enzyme inhibition. PfGluPho enzyme, NADPH resazurin-diaphorase fluorescence. inhibition, % at 20 µM. actives 0.78% (n = 350,000);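 active means inhibition reaching at least a set limit at 20 µM in the primary screen, cut at about 59% in these data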;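 further: 0% = DMSO wells with substrate and 100% = DMSO wells lacking glucose-6-phosphate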
T cell HTS – modulates CD8 T cell binding to vesicles; response (vesicle binding), % at 7 µM; actives 0.068% (n = 330,000); AID 2052; 2C CD8+ T cell-vesicle binding, flow cytometry; active compounds read low;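 active means response, share of CD8 T cells binding vesicles, and their 90th percentile fluorescence all below set limits, cut at about 80% in these data, passing the limit was not always enough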;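 further: values below 100% mean blocked vesicle binding to the CD8+ T cells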
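Read-out – percent CD8+ FL2 mean versus row control · System – murine 2C transgenic CD8+ T lymphocytes · Times – 1.5 h cell–vesicle binding at 37 °C, then 20 min icy labelling · Control set – naked vesicles low, QL9 vesicles with vehicle high · Detection – cytometric PE anti-B7-1 and Alexa647 anti-CD8 signals after 1% paraformaldehyde fixation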
PKA-R1A act – PKA-R1A complex activation; P00514+P68181; PKA-R1A dissociation, Cy5-IP20 fluorescence polarization; scaled: DMSO 0%, 113 µM cGMP 100%; activation, % at 11.4 µM; actives 0.083% (n = 340,000); AID 504707;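 active means percent activation above the mean of all tested compounds plus 3 SD, cut at about 19% in these data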;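 further: higher means more PKAc released from R1A so a rise in polarization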
ATG4B confirm – confirmation of human ATG4B inhibitors; shares compounds with ATG4B inh; actives 92% (n = 320); inhibition, % at 8.33 µM; ATG4B protease fluorescent substrate cleavage assay; in the data active means inhibition above about 39%
PLA2 counter – counter-screen for ATG4B inhibitors: human phospholipase A2; shares compounds with ATG4B inh; purified PLA2, NBD-C6-HPC fluorescence, 45 min; inhibition, % at 8.33 µM; actives 66% (n = 1,600); AID 588402; in the data active means inhibition above about 50%
Target sequence (P04054 whole entry, looked up): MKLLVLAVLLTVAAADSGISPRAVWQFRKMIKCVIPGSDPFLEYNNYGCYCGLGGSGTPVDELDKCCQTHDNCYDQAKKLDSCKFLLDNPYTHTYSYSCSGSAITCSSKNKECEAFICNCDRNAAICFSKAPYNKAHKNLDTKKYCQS
An asterisk follows results filed as active; x = no result given. Compounds with a hit are over-represented: about 1.6% of the library has one in this group of screens.

SMILES | ATG4B inh | PKA-R2B activ | HKDC1 inhibitor | PfG6PD inh | T cell HTS | PKA-R1A act | PLA2 counter | others
O=C(CSc1nc2c(c(=O)n1-c1ccc(Cl)cc1)SCC2)Nc1nccs1 | 60.9* | -2.1 | -2.3 | 44.8 | 323.5 | -1.3 | 80.5*
CCCNC(=O)CSc1nnc(NC(=O)C2CC(=O)N(c3ccccc3OC)C2)s1 (stereo not drawn) | x | 8.6 | x | 31.7 | x | -2.3 | x
O=C(NCc1nnc2c3ccccc3c(-c3ccccc3)nn12)c1ccc(Cl)cc1 | 42.1* | -1.9 | 14.2 | 10.0 | 500.0 | -6.9 | 58.1*
COC(=O)Cc1coc2cc(OC)ccc12 | -6.6 | 5.0 | 2.2 | -8.4 | 826.2 | -3.1 | x
O=C(c1ccc(NS(=O)(=O)c2cccc([N+](=O)[O-])c2)cc1)N1CCN(C(=O)c2ccco2)CC1 | -61.4 | -0.2 | -2.5 | -8.6 | 252.0 | 10.0 | x
CC(C)n1c(=O)[nH]c2ccccc21 | 3.7 | -3.8 | -5.2 | 10.7 | 508.6 | -16.7 | x
Cc1nccn1CCOc1ccc(Cl)cc1 | -6.3 | 6.9 | -1.2 | -7.9 | 305.3 | -4.4 | x
COC(=O)c1sc(N(C)C)c(C#N)c1-c1ccccc1 | 44.1* | x | -2.4 | -12.8 | 550.7 | x | 40.0 | ATG4B confirm=64.2*
Cc1cc(/C=c2\sc3nc4ccccc4n3c2=O)c(C)n1-c1ccc(C(=O)O)cc1 | 8.0 | 2.4 | 5.7 | 47.5 | x | -1.9 | x
COc1ccc2sc(-c3ccc(SC)cc3)c(/C=C/c3ccc(OC)c(OC)c3)c2c1 | -1.7 | 7.7 | -1.3 | 9.8 | 314.9 | 7.3 | x
S=C1SC2(CCCCCC2)NC2=C1CCCCC2 | x | 10.3 | x | 7.5 | x | -2.7 | x
Cc1cc(C=C2C(=O)c3ccccc3C2=O)c(C)n1-c1ccccc1 | 44.5* | 6.6 | -8.3 | 37.4 | 658.2 | 3.9 | -5.9 | ATG4B confirm=67.1*
C/C(=N\NC(=O)C(C)Sc1ccccc1)C(C)(C)C (stereo not drawn) | 0.1 | -9.8 | -3.4 | -13.0 | 175.7 | -7.1 | x
O=C(NCc1ccc(F)cc1)Nc1cccc(Cl)c1 | 67.2* | -9.7 | -9.3 | 12.3 | 666.3 | 5.3 | 73.4*
O=S(=O)(c1ccc(Br)s1)N1CCc2ccccc2C1 | 56.8* | -0.1 | -4.8 | 3.3 | 415.6 | -9.2 | 26.8
CC(=O)c1ccc(N2CCN(C(=O)c3c(-c4ccccc4Cl)noc3C)CC2)cc1 | 1.2 | -13.6 | -2.4 | -6.3 | 173.3 | -1.1 | x
CCCCC[C@@H]1C=C(C(=O)O)[C@H](c2ccc3c(c2)OCO3)N1S(=O)(=O)c1ccc(C)cc1 | 50.4* | 3.2 | 0.3 | -18.4 | 284.9 | -2.1 | 57.0*
Cc1ccccc1CN(c1ccc(C(=O)N/N=C/c2ccc(OCC(N)=O)cc2)cc1)S(C)(=O)=O | 45.5* | 0.6 | 0.2 | -1.1 | 175.2 | -0.7 | 47.0
CC(C)(Cc1nc2ccccc2[nH]1)c1nc2ccccc2[nH]1 | x | 5.6 | x | 7.1 | x | 16.3 | x
CSc1nc(N2CCOCC2)c2c3c(sc2n1)CCC3 | 48.6* | -2.2 | 6.3 | -2.9 | 202.4 | 7.6 | 50.2*
O=S(=O)(Nc1ccccc1O)c1ccc(Cl)nc1 | -7.4 | 6.4 | -4.5 | 14.1 | 138.4 | -8.9 | x
CCN(CC)C(=O)c1[nH]cnc1C(=O)Nc1ccc(Cl)cc1 | -8.1 | -8.0 | -3.3 | 12.0 | 499.3 | -0.7 | x
CCOc1cc(C(N)=O)cc(Br)c1OCc1ccccc1 | 46.2* | 4.0 | -9.2 | 6.8 | 152.5 | -3.4 | 60.3*
OCCNc1nc(SCc2ccccc2)nc2sc3c(c12)CCC3 | 69.1* | -5.6 | 5.9 | 55.0 | x | -1.2 | 90.3*
COc1ccc(N/C=C2\CCOC2=O)cc1 | 3.8 | -3.8 | -7.4 | -1.4 | 491.1 | 2.7 | x
SMILES | ATG4B inh | PKA-R2B activ | HKDC1 inhibitor | PfG6PD inh | T cell HTS | PKA-R1A act | PLA2 counter | others
O=[N+]([O-])c1cc2oc3c(c2c(C=NCc2ccccc2)c1O)CCCC3 | 75.8* | -5.1 | 7.0 | 22.1 | 231.9 | 2.6 | 23.5 | ATG4B confirm=48.1*
COc1ccc(N2CC(C(=O)N(CC(C)C)c3c(N)n(Cc4ccccc4)c(=O)[nH]c3=O)CC2=O)c(OC)c1 (stereo not drawn) | -6.3 | 9.4 | -7.2 | -3.4 | 404.5 | -7.2 | x
Fc1cccc(F)c1/C=C/c1ccc2ccccc2n1 | 22.8 | -7.0 | -6.3 | 15.8 | 195.2 | -9.4 | x
Cc1c(C(=O)NCC(C)C)sc2nc(-c3ccc(F)cc3)cn12 | -24.0 | -8.3 | -6.4 | 15.5 | 556.6 | -9.6 | x
CCOC(=O)C1=C(c2ccccc2)Nc2ncnn2C1c1ccc(C(=O)O)cc1 (stereo not drawn) | -3.3 | 1.2 | -5.8 | -5.6 | 156.6 | -2.3 | x
Cc1cc(C=O)c(C)n1-c1cccc(C(=O)O)c1 | 6.3 | -1.0 | -9.1 | 18.5 | 708.9 | 0.4 | x
Cc1ccccc1N(CC(=O)NCC1CCCO1)C(=O)CCC(=O)Nc1nccs1 (stereo not drawn) | 0.6 | -0.8 | -5.8 | 2.3 | 149.9 | 2.5 | x
O=C(NCc1ccc(F)cc1)Nc1ccc(Cl)cc1 | 45.9* | 2.3 | -3.9 | -1.0 | 205.1 | -8.5 | 54.0*
O=C1N/C(=N\N=C\c2cccs2)SC1Cc1ccc(Cl)cc1 (stereo not drawn) | 43.2* | -5.2 | -11.8 | -2.5 | 243.4 | -10.2 | -0.8
O=C(O)c1cccc(-n2cccc2/C=C2\SC(=O)N(Cc3ccccc3F)C2=O)c1 | 40.2* | 6.2 | 12.7 | -25.4 | 281.3 | 0.7 | 57.4*
O=C(CSc1ccc(Br)c2cccc(Cl)c12)Nc1ccc(S(=O)(=O)Nc2nccs2)cc1 | 48.4* | -4.5 | 7.9 | -50.8 | 287.5 | -10.2 | 52.9*
COc1cccc(NC(=O)NC2CCCc3ccccc32)c1 (stereo not drawn) | 61.8* | -2.0 | -5.9 | -1.6 | 265.7 | -11.5 | 62.3*
Oc1c(Br)cc(Br)cc1C=Nc1ccc2c(c1)OCO2 | 62.8* | -9.1 | 11.0 | 46.6 | 286.2 | -0.2 | 17.5 | ATG4B confirm=48.2*
CCOC(=O)C1=C(c2ccccc2)NC(N)=NC1c1ccc(OCc2ccc(C(=O)OC)cc2)cc1 (stereo not drawn) | 46.3* | 7.7 | -3.5 | 31.1 | 185.6 | -7.5 | 52.9*
NC(=O)c1ccccc1OCc1nnc(-c2ccccc2Br)o1 | -8.1 | -6.9 | -7.7 | 0.9 | 441.7 | -9.3 | x
